Most compounds without a hit are left out; they make up all but 4.6% or so of the library.
TAAR1 ag = human TAAR1 agonists, primary screen, Fluo-8 calcium fluorescence, CHO RD-HGA16 cells. Trace amine-associated receptor 1 (Homo sapiens), Q96RJ0. vehicle wells 0%, saturating PEA agonist 100%. activation, % at 3 µM. 360,000 compounds, 0.99% hits. AID 624467, 2012;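 active means activation above the mean activation of all test compounds in the run plus 3 SD, cut at about 38% in these data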
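Assay system: CHO-derived RD-HGA16 cells with stable Gα16 and human TAAR1; timing: 17-24 h seeding, 75 min 37 °C dye, 30 min RT; read-out: % activation from peak over basal fluorescence ratio, DMSO-to-PEA scaled; measured by: kinetic Fluo-8 calcium fluorescence; benchmarks: low control DMSO, high control PEA (EC100); doses: 3 µM single concentration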
GPR7 antag = GPR7 receptor antagonists, primary screen, cell-based, fluorescence, single concentration | GPR7-expressing cells, fluorescence antagonist assay | 290,000 compounds, 1.1% hits | inhibition, % at 4.4 µM | AID 1861, 2009 | Neuropeptides B/W receptor type 1 (Homo sapiens), P48145; in the data active means inhibition above about 16%, passing the limit was not always enough;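 further: cells stimulated with the agonist NPW; 0% = agonist with vehicle and 100% = vehicle without agonist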
CHO parental Ca = ATP-evoked calcium signal inhibitors, parental CHO, primary screen, counter-screen for OX1R antagonist project, cell-based, fluorescence, Fluo-8 calcium dye. parental CHO-K1, ATP-induced calcium, Fluo-8 fluorescence. inhibition, % at 5.6 µM. 330,000 compounds, 0.63% hits;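 active means inhibition above that plate's mean sample inhibition plus 3 SD, cut at about 26% in these data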;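 further: 0% = ATP-challenged DMSO wells and 100% = DMSO wells without ATP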
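Assay system: parental CHO cells; Read-out basis: percent inhibition of ATP-evoked calcium rise, normalized to controls; Benchmarks: ATP and no-ATP DMSO wells; Compound dosing: single nominal dose of 5.6 µM per compound; Signal: Fluo-8 calcium dye fluorescence; Also added: ATP as calcium-mobilizing challenge; Repeats: singlicate.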
OX1R antag-1 = OX1R (HCRTR1) antagonists, primary screen, fluorescence, CHO/OX1R cells, Fluo-8 calcium, orexin A; 330,000 compounds, 0.43% hits; Fluo-8 calcium fluorescence; inhibition, % at 5 µM; AID 434989, 2010;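 active means inhibition above its plate's threshold, mean inhibition of all tested compounds on the plate plus 3 SD, cut at about 37% in these data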;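 further: 0% = orexin A challenge wells and 100% = SB-334867-A antagonist wells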
Target sequence (O43613 whole entry, looked up): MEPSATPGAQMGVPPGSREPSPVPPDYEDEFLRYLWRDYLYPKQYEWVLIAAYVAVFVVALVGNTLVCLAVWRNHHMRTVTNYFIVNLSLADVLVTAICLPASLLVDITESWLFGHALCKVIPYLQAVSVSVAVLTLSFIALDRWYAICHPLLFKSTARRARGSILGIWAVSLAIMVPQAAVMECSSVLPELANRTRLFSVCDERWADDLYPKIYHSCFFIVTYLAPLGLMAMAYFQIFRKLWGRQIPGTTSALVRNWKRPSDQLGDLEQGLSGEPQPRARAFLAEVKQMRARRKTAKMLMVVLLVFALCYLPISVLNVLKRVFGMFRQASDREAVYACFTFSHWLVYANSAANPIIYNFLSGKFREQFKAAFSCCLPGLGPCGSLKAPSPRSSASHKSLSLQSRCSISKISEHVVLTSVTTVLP
OX1R antag-2 = antagonists of human orexin 1 receptor (OX1R); OX1R-expressing cells, FRET antagonist read-out; 330,000 compounds, 1.8% hits; inhibition, % at 6.6 µM; in the data active means inhibition mostly above about 38%, no sharp cut-off; inactive means mostly below about 40%;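 further: 0% = agonist challenge alone and 100% = reference antagonist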
TAAR1 antagonist = human TAAR1 antagonists, primary screen, Fluo-8 calcium fluorescence, CHO RD-HGA16 cells | Trace amine-associated receptor 1 (Homo sapiens), Q96RJ0 | antagonist | inhibition, % at 3 µM | 360,000 compounds, 1.5% hits | AID 624466, 2012;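 active means inhibition above a per-plate cutoff, the mean inhibition of test compounds on that plate plus 3 SD, cut at about 49% in these data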;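 further: 0% = DMSO plus EC80 beta-PEA response and 100% = DMSO alone without agonist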
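System: CHO RD-HGA16 cells bearing hTAAR1. Reagent: EC80 β-phenethylamine stimulus. Schedule: seeding 17-24 h prior, 75-min 37 °C, 30-min RT dye loading. Signal: Fluo-8 intracellular calcium dye fluorescence, real-time kinetic reads. Read-out: % inhibition from peak post-agonist over basal fluorescence ratio. Benchmarks: vehicle wells and EC80 agonist wells. Replicates: n of 1.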
OX1R Fluo8 conf = OX1R (HCRTR1) antagonists, confirmation, fluorescence, CHO/OX1R cells, Fluo-8 calcium, orexin A; AID 492963, 2010; shares compounds with OX1R antag-1; orexin A calcium Fluo-8 fluorescence; inhibition, % at 5 µM; 1,100 compounds, 38% hits; in the data active means inhibition above about 29%;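 further: 0% = agonist challenge alone and 100% = reference antagonist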
CHO Ca triplic = ATP-evoked calcium inhibition in parental CHO, counter-screen for OX1R antagonist project, cell-based, fluorescence, CHO-K1, triplicate. ATP-induced calcium, Fluo-8 fluorescence. 1,100 compounds, 9.3% hits. shares compounds with OX1R antag-1. AID 492965, 2010. inhibition, % at 5.6 µM;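 active means inhibition above a per-plate limit, the mean inhibition of that plate's test compounds plus 3 SD, cut at about 25% in these data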;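 further: 0% = ATP challenge with DMSO and 100% = DMSO without ATP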
OX1R HTRF confirm = OX1R (HCRTR1) antagonists, confirmation, cell-based, HTRF. shares compounds with OX1R antag-2. OX1R-expressing cells, HTRF antagonist assay. inhibition, % at 6.6 µM. 1,800 compounds, 49% hits; in the data active means inhibition above about 55%;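 further: CHO cells expressing OX1R stimulated with orexin A at about EC80; 0% = agonist challenge alone and 100% = reference antagonist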
CHO-K1 HTRF = signal inhibition in parental CHO-K1 cells, counter-screen for OX1R antagonist project, cell-based, HTRF. 1,800 compounds, 48% hits. shares compounds with OX1R antag-2. HTRF counterscreen. AID 493232, 2011. inhibition, % at 6.6 µM; in the data active means inhibition above about 17%;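 further: 0% = agonist challenge with vehicle and 100% = vehicle alone without agonist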
* marks the source's active call; other numbers are inactive results; . = not tested or not shown.

SMILES | TAAR1 ag | GPR7 antag | CHO parental Ca | OX1R antag-1 | OX1R antag-2 | TAAR1 antagonist | OX1R Fluo8 conf | CHO Ca triplic | OX1R HTRF confirm | CHO-K1 HTRF
CC1CCN(Cc2csc(N)n2)CC1 | 0 | -10 | -1 | -10 | 0 | -2 | . | . | . | .
CCn1c2ccccc2c2cc(NC(=O)c3cc(OC)cc(OC)c3)ccc21 | -1 | -4 | -15 | 81* | 85* | -8 | 96* | -13 | 89* | -11
CC1=C(C(=O)OCc2ccc3c(c2)OCO3)C(c2cccc([N+](=O)[O-])c2)NC(=O)N1 (configuration not stated) | 9 | -3 | 0 | 25 | 12 | 28 | 5 | -8 | . | .
N#C/C(=C\Nc1ccc2c(c1)OCCO2)c1nc2ccccc2[nH]1 | 7 | -29 | -10 | 28 | 91* | 12 | 12 | -11 | 74* | 10
Cn1c(SCc2ccc(F)cc2Cl)nc2ccccc2c1=O | 1 | . | -11 | 36 | 12 | -8 | 3 | -5 | . | .
COc1ccc(/C=C/C(=O)OCC(=O)c2c(C)[nH]c3ccccc23)cc1OC | 2 | 5 | -15 | 49* | 76* | -7 | 44* | -10 | 80* | 3
Cc1cccc2cc(C#N)c(NCCNS(=O)(=O)c3ccc4c(c3)OCCO4)nc12 | 16 | 1 | -2 | 34 | 73* | 10 | 32* | -5 | 64* | 5
COc1ccccc1N1CCN(c2cc(C)nc3nc(C)nn23)CC1 | 1 | -4 | -10 | 36 | 6 | -16 | -3 | -4 | . | .
CCOc1ccccc1NC(=O)c1ccccc1-c1nc(-c2ccccc2OC)no1 | 11 | 8 | 9 | 45* | 87* | 66* | 11 | -12 | 55 | 6
C=CCn1c(SCC(=O)Nc2cc3oc4ccccc4c3cc2OC)nnc1-c1cnccn1 | 4 | 3 | -12 | 57* | 91* | 1 | 66* | -7 | 91* | 3
Cc1csc(-c2coc3cc(O)cc(C)c3c2=O)n1 | 3 | -12 | -4 | 60* | 94* | -17 | 25 | 4 | 91* | 7
Cc1ccc(NC(=O)CN2CCCC2c2cccs2)cc1S(=O)(=O)N1CCCCC1 (configuration not stated) | 17 | . | -6 | 43* | 30* | 16 | 12 | 1 | 48 | 1
COc1ccc(Cl)cc1Nc1nc(NCCO)nc(N2CCCC2)n1 | -2 | -17 | -8 | -8 | 10 | -1 | . | . | . | .
O=C(OCc1cc(=O)n2c(n1)sc1ccccc12)c1cccc(O)c1 | 5 | -9 | 14 | 34 | 97* | 17 | 52* | -9 | 86* | 6
COC(=O)C1=C(C)N(Cc2cccc(C(F)(F)F)c2)C(=NCc2ccc3c(c2)OCO3)NC1c1ccccc1C(F)(F)F (configuration not stated) | 4 | . | . | . | . | -5 | . | . | . | .
CCn1c(SCC(=O)Nc2nc(-c3ccccc3)cs2)nnc1-c1ccccc1 | 5 | -11 | -14 | 54* | 62* | 26 | 15 | 2 | 72* | 0
COc1cccc(N=Nc2c(N)[nH]n3c(=O)cc(-c4ccccc4)nc23)c1 | 4 | 14 | -19 | -10 | 0 | 2 | . | . | . | .

Source: PubChem BioAssay (The Scripps Research Institute Molecular Screening Center)
